Measurements: article PMC9486889 (Japanese Journal of Clinical Oncology, 2022)

Assay: Phase I dose-escalation: DLT/MTD and treatment-emergent adverse events
Assay type: in vivo, Japanese patients
Summary of the method: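 Open-label, non-randomized 3+3 dose escalation, starting at 30 mg oral BIW with planned escalation to 50 mg, in continuous 4-week cycles. The DLT window was 28 days from first dose. DLTs were grade 4 hematologic toxicity, grade ≥3 febrile neutropenia, grade 3 thrombocytopenia with significant bleeding, other grade ≥3 non-hematologic toxicity, or troponin rising on 3 consecutive days. AEs were coded by MedDRA 19.1 and graded by CTCAE 4.03.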

## Nc1cc(F)ccc1NC(=O)c1ccc(CNC(=O)/C=C/c2cccnc2)cc1 [HBI-8000, tucidinostat]
30 mg BIW (N = 7)
  Grade 3: Number of patients with at least one TEAE: 5 (71.4) n (%)
  Grade 3 TEAE: Abdominal pain: 0 (0) n (%)
  Grade 3 TEAE: Alanine aminotransferase increased: 0 (0) n (%)
  Grade 3 TEAE: Anaemia: 1 (14.3) n (%)
  Grade 3 TEAE: Blood creatine phosphokinase increased: 1 (14.3) n (%)
  Grade 3 TEAE: Enterocolitis: 0 (0) n (%)
  Grade 3 TEAE: Erythema multiforme: 0 (0) n (%)
  Grade 3 TEAE: Erythema nodosum: 0 (0) n (%)
  Grade 3 TEAE: Hyperglycaemia: 0 (0) n (%)
  Grade 3 TEAE: Hypertriglyceridaemia: 0 (0) n (%)
  Grade 3 TEAE: Lymphocyte count decreased: 1 (14.3) n (%)
  Grade 3 TEAE: Neutropenia: 1 (14.3) n (%)
  Grade 3 TEAE: Parkinsonism: 1 (14.3) n (%)
  Grade 3 TEAE: Pyrexia: 0 (0) n (%)
  Grade 3 TEAE: Rash generalized: 1 (14.3) n (%)
  Grade 3 TEAE: Thrombocytopenia: 0 (0) n (%)
  Grade 4: Number of patients with at least one TEAE: 0 (0) n (%)
  Grade 4 TEAE: Abdominal pain: 0 (0) n (%)
  Grade 4 TEAE: Alanine aminotransferase increased: 0 (0) n (%)
  Grade 4 TEAE: Anaemia: 0 (0) n (%)
  Grade 4 TEAE: Blood creatine phosphokinase increased: 0 (0) n (%)
  Grade 4 TEAE: Enterocolitis: 0 (0) n (%)
  Grade 4 TEAE: Erythema multiforme: 0 (0) n (%)
  Grade 4 TEAE: Erythema nodosum: 0 (0) n (%)
  Grade 4 TEAE: Hyperglycaemia: 0 (0) n (%)
  Grade 4 TEAE: Hypertriglyceridaemia: 0 (0) n (%)
  Grade 4 TEAE: Lymphocyte count decreased: 0 (0) n (%)
  Grade 4 TEAE: Neutropenia: 0 (0) n (%)
  Grade 4 TEAE: Neutrophil count decreased: 0 (0) n (%)
  Grade 4 TEAE: Parkinsonism: 0 (0) n (%)
  Grade 4 TEAE: Pyrexia: 0 (0) n (%)
  Grade 4 TEAE: Rash generalized: 0 (0) n (%)
  Grade 4 TEAE: Thrombocytopenia: 0 (0) n (%)
  Grade 4 TEAE: White blood cell count decreased: 0 (0) n (%)
  Number of patients with at least one related TEAE: 6 (85.7) n (%)
  TEAE: Abdominal pain: 1 (14.3) n (%)
  TEAE: Anaemia: 5 (71.4) n (%)
  TEAE: Back pain: 0 (0) n (%)
  TEAE: C-reactive protein increased: 1 (14.3) n (%)
  TEAE: Decreased appetite: 1 (14.3) n (%)
  TEAE: Diarrhoea: 3 (42.9) n (%)
  TEAE: Dysgeusia: 2 (28.6) n (%)
  TEAE: Fatigue: 3 (42.9) n (%)
  TEAE: Headache: 1 (14.3) n (%)
  TEAE: Hypertriglyceridaemia: 1 (14.3) n (%)
  TEAE: Hyperuricaemia: 2 (28.6) n (%)
  TEAE: Hypocalcaemia: 0 (0) n (%)
  TEAE: Hypokalaemia: 2 (28.6) n (%)
  TEAE: Insomnia: 1 (14.3) n (%)
  TEAE: Nasopharyngitis: 0 (0) n (%)
  TEAE: Nausea: 1 (14.3) n (%)
  TEAE: Neutropenia: 1 (14.3) n (%)
  TEAE: Neutrophil count decreased: 2 (28.6) n (%)
  TEAE: Platelet count decreased: 3 (42.9) n (%)
  TEAE: Pyrexia: 1 (14.3) n (%)
  TEAE: Thrombocytopenia: 2 (28.6) n (%)
  TEAE: Weight decreased: 1 (14.3) n (%)
  TEAE: White blood cell count decreased: 3 (42.9) n (%)
30 mg BIW cohort
  TEAEs that led to dose reduction or dose delay: four
  TEAEs that led to treatment discontinuation: two
30 mg BIW cohort, six patients assessed, Cycle 1
  Dose-limiting toxicities: no dose-limiting toxicitys
40 mg BIW (N = 7)
  Grade 3: Number of patients with at least one TEAE: 4 (57.1) n (%)
  Grade 3 TEAE: Abdominal pain: 1 (14.3) n (%)
  Grade 3 TEAE: Alanine aminotransferase increased: 1 (14.3) n (%)
  Grade 3 TEAE: Anaemia: 0 (0) n (%)
  Grade 3 TEAE: Blood creatine phosphokinase increased: 0 (0) n (%)
  Grade 3 TEAE: Enterocolitis: 1 (14.3) n (%)
  Grade 3 TEAE: Erythema multiforme: 1 (14.3) n (%)
  Grade 3 TEAE: Erythema nodosum: 1 (14.3) n (%)
  Grade 3 TEAE: Hyperglycaemia: 1 (14.3) n (%)
  Grade 3 TEAE: Hypertriglyceridaemia: 1 (14.3) n (%)
  Grade 3 TEAE: Lymphocyte count decreased: 0 (0) n (%)
  Grade 3 TEAE: Neutropenia: 0 (0) n (%)
  Grade 3 TEAE: Neutrophil count decreased: 0 (0) n (%)
  Grade 3 TEAE: Parkinsonism: 0 (0) n (%)
  Grade 3 TEAE: Pyrexia: 1 (14.3) n (%)
  Grade 3 TEAE: Rash generalized: 0 (0) n (%)
  Grade 3 TEAE: Thrombocytopenia: 2 (28.6) n (%)
  Grade 3 TEAE: White blood cell count decreased: 1 (14.3) n (%)
  Grade 4: Number of patients with at least one TEAE: 2 (28.6) n (%)
  Grade 4 TEAE: Abdominal pain: 0 (0) n (%)
  Grade 4 TEAE: Alanine aminotransferase increased: 0 (0) n (%)
  Grade 4 TEAE: Anaemia: 0 (0) n (%)
  Grade 4 TEAE: Blood creatine phosphokinase increased: 0 (0) n (%)
  Grade 4 TEAE: Enterocolitis: 0 (0) n (%)
  Grade 4 TEAE: Erythema multiforme: 0 (0) n (%)
  Grade 4 TEAE: Erythema nodosum: 0 (0) n (%)
  Grade 4 TEAE: Hyperglycaemia: 0 (0) n (%)
  Grade 4 TEAE: Hypertriglyceridaemia: 0 (0) n (%)
  Grade 4 TEAE: Lymphocyte count decreased: 0 (0) n (%)
  Grade 4 TEAE: Neutropenia: 2 (28.6) n (%)
  Grade 4 TEAE: Neutrophil count decreased: 0 (0) n (%)
  Grade 4 TEAE: Parkinsonism: 0 (0) n (%)
  Grade 4 TEAE: Pyrexia: 0 (0) n (%)
  Grade 4 TEAE: Rash generalized: 0 (0) n (%)
  Grade 4 TEAE: Thrombocytopenia: 0 (0) n (%)
  Grade 4 TEAE: White blood cell count decreased: 0 (0) n (%)
  Number of patients with at least one related TEAE: 7 (100) n (%)
  TEAE: Abdominal pain: 1 (14.3) n (%)
  TEAE: Anaemia: 0 (0) n (%)
  TEAE: Back pain: 2 (28.6) n (%)
  TEAE: C-reactive protein increased: 1 (14.3) n (%)
  TEAE: Decreased appetite: 2 (28.6) n (%)
  TEAE: Diarrhoea: 1 (14.3) n (%)
  TEAE: Dysgeusia: 1 (14.3) n (%)
  TEAE: Fatigue: 1 (14.3) n (%)
  TEAE: Headache: 1 (14.3) n (%)
  TEAE: Hypertriglyceridaemia: 1 (14.3) n (%)
  TEAE: Hyperuricaemia: 0 (0) n (%)
  TEAE: Hypocalcaemia: 3 (42.9) n (%)
  TEAE: Hypokalaemia: 1 (14.3) n (%)
  TEAE: Insomnia: 1 (14.3) n (%)
  TEAE: Nasopharyngitis: 2 (28.6) n (%)
  TEAE: Nausea: 2 (28.6) n (%)
  TEAE: Neutropenia: 2 (28.6) n (%)
  TEAE: Neutrophil count decreased: 0 (0) n (%)
  TEAE: Platelet count decreased: 3 (42.9) n (%)
  TEAE: Pyrexia: 2 (28.6) n (%)
  TEAE: Thrombocytopenia: 4 (57.1) n (%)
  TEAE: Weight decreased: 2 (28.6) n (%)
  TEAE: White blood cell count decreased: 1 (14.3) n (%)
40 mg BIW cohort
  Incidence of thrombocytopenia: 57.1%
  TEAEs that led to dose reduction or dose delay: four
  TEAEs that led to treatment discontinuation: four
Total (N = 14)
  Grade 3: Number of patients with at least one TEAE: 9 (64.3) n (%)
  Grade 3 TEAE: Abdominal pain: 1 (7.1) n (%)
  Grade 3 TEAE: Alanine aminotransferase increased: 1 (7.1) n (%)
  Grade 3 TEAE: Anaemia: 1 (7.1) n (%)
  Grade 3 TEAE: Blood creatine phosphokinase increased: 1 (7.1) n (%)
  Grade 3 TEAE: Enterocolitis: 1 (7.1) n (%)
  Grade 3 TEAE: Erythema multiforme: 1 (7.1) n (%)
  Grade 3 TEAE: Erythema nodosum: 1 (7.1) n (%)
  Grade 3 TEAE: Hyperglycaemia: 1 (7.1) n (%)
  Grade 3 TEAE: Hypertriglyceridaemia: 1 (7.1) n (%)
  Grade 3 TEAE: Lymphocyte count decreased: 1 (7.1) n (%)
  Grade 3 TEAE: Neutropenia: 1 (7.1) n (%)
  Grade 3 TEAE: Neutrophil count decreased: 2 (14.3) n (%)
  Grade 3 TEAE: Parkinsonism: 1 (7.1) n (%)
  Grade 3 TEAE: Pyrexia: 1 (7.1) n (%)
  Grade 3 TEAE: Rash generalized: 1 (7.1) n (%)
  Grade 3 TEAE: Thrombocytopenia: 2 (14.3) n (%)
  Grade 3 TEAE: White blood cell count decreased: 2 (14.3) n (%)
  Grade 4: Number of patients with at least one TEAE: 2 (14.3) n (%)
  Grade 4 TEAE: Abdominal pain: 0 (0) n (%)
  Grade 4 TEAE: Alanine aminotransferase increased: 0 (0) n (%)
  Grade 4 TEAE: Anaemia: 0 (0) n (%)
  Grade 4 TEAE: Blood creatine phosphokinase increased: 0 (0) n (%)
  Grade 4 TEAE: Enterocolitis: 0 (0) n (%)
  Grade 4 TEAE: Erythema multiforme: 0 (0) n (%)
  Grade 4 TEAE: Erythema nodosum: 0 (0) n (%)
  Grade 4 TEAE: Hyperglycaemia: 0 (0) n (%)
  Grade 4 TEAE: Hypertriglyceridaemia: 0 (0) n (%)
  Grade 4 TEAE: Lymphocyte count decreased: 0 (0) n (%)
  Grade 4 TEAE: Neutropenia: 2 (14.3) n (%)
  Grade 4 TEAE: Neutrophil count decreased: 0 (0) n (%)
  Grade 4 TEAE: Parkinsonism: 0 (0) n (%)
  Grade 4 TEAE: Pyrexia: 0 (0) n (%)
  Grade 4 TEAE: Rash generalized: 0 (0) n (%)
  Grade 4 TEAE: Thrombocytopenia: 0 (0) n (%)
  Grade 4 TEAE: White blood cell count decreased: 0 (0) n (%)
  Number of patients with at least one related TEAE: 13 (92.9) n (%)
  TEAE: Abdominal pain: 2 (14.3) n (%)
  TEAE: Anaemia: 5 (35.7) n (%)
  TEAE: Back pain: 2 (14.3) n (%)
  TEAE: C-reactive protein increased: 2 (14.3) n (%)
  TEAE: Decreased appetite: 3 (21.4) n (%)
  TEAE: Diarrhoea: 4 (28.6) n (%)
  TEAE: Dysgeusia: 3 (21.4) n (%)
  TEAE: Fatigue: 4 (28.6) n (%)
  TEAE: Headache: 2 (14.3) n (%)
  TEAE: Hypertriglyceridaemia: 2 (14.3) n (%)
  TEAE: Hyperuricaemia: 2 (14.3) n (%)
  TEAE: Hypocalcaemia: 3 (21.4) n (%)
  TEAE: Hypokalaemia: 3 (21.4) n (%)
  TEAE: Insomnia: 2 (14.3) n (%)
  TEAE: Nasopharyngitis: 2 (14.3) n (%)
  TEAE: Nausea: 3 (21.4) n (%)
  TEAE: Neutropenia: 3 (21.4) n (%)
  TEAE: Neutrophil count decreased: 2 (14.3) n (%)
  TEAE: Platelet count decreased: 6 (42.9) n (%)
  TEAE: Pyrexia: 3 (21.4) n (%)
  TEAE: Thrombocytopenia: 6 (42.9) n (%)
  TEAE: Weight decreased: 3 (21.4) n (%)
  TEAE: White blood cell count decreased: 4 (28.6) n (%)
All 14 patients
  Neutrophil count decreased leading to dose reduction or dose delay: 14.3%
  Patients with at least one TEAE: 92.9%
  Platelet count decreased leading to dose reduction or dose delay: 28.6%
  TEAEs that led to dose reduction or dose delay: 57.1%
  TEAEs that led to treatment discontinuation: 42.9%
oral
  Recommended phase II dose (RP2D): 40 mg BIW
oral, 4-week cycles
  Maximum tolerated dose (MTD): 40 mg BIW
